Assay results reported in ChEMBL document CHEMBL1123191, “Allergenic alpha-methylene-gamma-butyrolactones. Study of the capacity of beta-acetoxy- and beta-hydroxy-alpha-methylene-gamma-butyrolactones to induce allergic contact dermatitis in guinea pigs” (1986).

Columns and labels:
Cavia porcellus [1] = species on record: Cavia porcellus; assay: Compound was measured for open epicutaneous test on sensitized guinea pig after sensitization of compound itself; format: functional
Summary of the method: (§1)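 Female Albino Himalayan spotted guinea pigs (300-500 g) sensitized by FCAT: hapten emulsified in Freund's complete adjuvant, 0.1 mL intradermal in shaved nuchal region, three injections on alternate days. After 2-week rest, 25 μL of 2% lactone in CH2Cl2 (others at same molar concentration) applied to 2-cm² area of shaved flank. Read at 24 h, scale 0-3.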

Cavia porcellus [2] = species on record: Cavia porcellus; assay: Compound was measured for open epicutaneous test on sensitized guinea pig after sensitization of compound (4-Hydroxy-3-methylene-1-oxa-spiro[4.5]decan-2-one); format: functional; summary of the method: as §1
Cavia porcellus [3] = species on record: Cavia porcellus; assay: Compound was measured for open epicutaneous test on sensitized guinea pig after sensitization of compound (3-Methylene-1-oxa-spiro[4.5]decan-2-one); format: functional; summary of the method: as §1
Cavia porcellus [4] = species on record: Cavia porcellus; assay: Compound was measured for open epicutaneous test on sensitized guinea pig after sensitization of compound (Acetic acid 4-methylene-5-oxo-tetrahydro-furan-3-yl ester); format: functional; summary of the method: as §1
Cavia porcellus [5] = species on record: Cavia porcellus; assay: Compound was measured for open epicutaneous test on sensitized guinea pig after sensitization of compound (Acetic acid 3-methylene-2-oxo-1-oxa-spiro[4.5]dec-4-yl ester); format: functional; summary of the method: as §1
Cavia porcellus [6] = species on record: Cavia porcellus; assay: Compound was measured for open epicutaneous test on sensitized guinea pig after sensitization of compound (4-Hydroxy-3-methylene-dihydro-furan-2-one); format: functional; summary of the method: as §1
Cavia porcellus [7] = species on record: Cavia porcellus; assay: Compound was measured for open epicutaneous test on sensitized guinea pig after sensitization of compound (4-Hydroxy-3-methylene-1-oxa-spiro[4.5]decan-2-one). average skin reaction.; format: functional; summary of the method: as §1
Cavia porcellus [8] = species on record: Cavia porcellus; assay: Compound was measured for open epicutaneous test on sensitized guinea pig after sensitization of compound (4-Hydroxy-3-methylene-dihydro-furan-2-one) average skin reaction; format: functional; summary of the method: as §1
Cavia porcellus [9] = species on record: Cavia porcellus; assay: Compound was measured for open epicutaneous test on sensitized guinea pig after sensitization of compound (Acetic acid 4-methylene-5-oxo-tetrahydro-furan-3-yl ester) average skin reaction; format: functional; summary of the method: as §1
Cavia porcellus [10] = species on record: Cavia porcellus; assay: Compound was measured for open epicutaneous test on sensitized guinea pig after sensitization of compound (3-Methylene-1-oxa-spiro[4.5]decan-2-one) average skin reaction.; format: functional; summary of the method: as §1
Cavia porcellus [11] = species on record: Cavia porcellus; assay: Compound was measured for open epicutaneous test on sensitized guinea pig after sensitization of compound 1a

Row | Compound | Sensitized animals (Cavia porcellus [1]) | Sensitized animals (Cavia porcellus [2]) | Sensitized animals (Cavia porcellus [3]) | Sensitized animals (Cavia porcellus [4]) | Sensitized animals (Cavia porcellus [5]) | Sensitized animals (Cavia porcellus [6]) | Average skin reaction (Cavia porcellus [7]) | Average skin reaction (Cavia porcellus [8]) | Average skin reaction (Cavia porcellus [9]) | Average skin reaction (Cavia porcellus [10]) | Average skin reaction (Cavia porcellus [11]) | Average skin reaction (Cavia porcellus [5])
1 | C=C1C(=O)OC[C@@H]1O | 6 | 0 | 0 | 6 | 0 | 6 |  |  |  |  |  | 
2 | C=C1C(=O)OC2(CCCCC2)[C@@H]1OC(C)=O | 6 | 6 | 6 | 0 | 6 | 0 | 1.8 | 0 | 0 | 1.7 | 0 | 3
3 | C=C1C(=O)OC2(CCCCC2)[C@@H]1O | 0 | 6 | 6 | 0 | 6 | 0 | 0.7 | 0 | 0 | 0.4 | 0 | 0.5
4 | C=C1C(=O)OC[C@@H]1OC(C)=O | 6 | 0 | 0 | 6 | 0 | 4 | 0 | 0.3 | 0.8 | 0 | 0.4 | 0
5 | C=C1CC2(CCCCC2)OC1=O | 0 | 6 | 6 | 0 | 6 | 0 | 1.7 | 0 | 0 | 1.2 | 0 | 0.8
6 | C=C1CCOC1=O [TULIPALINE A] | 6 | 0 | 0 | 6 | 0 | 6 | 0 | 1.1 | 1.1 | 0 | 2 | 0
